Assays:
[1] = target: PI3-kinase p110-delta/p85-alpha (Homo sapiens, UniProt O00329); assay: Inhibition of N-terminal His6-tagged recombinant full length human p110delta/untagged recombinant full length human p85alpha expressed in baculovirus infected Sf21 insect cells using PIP2 as substrate preincubated for 15 mins followed by substrate addition and measured after 1 hr by HTRF assay
[2] = Lipophilicity, log D of the compound by HPLC analysis; assay type: physicochemical
[3] = Intrinsic clearance in Wistar Han rat at 0.5 mg/kg, iv or 1 mg/kg, po; assay type: ADME, organism-based; details: in vivo
[4] = Unbound volume of distribution in Wistar Han rat; assay type: ADME; details: in vivo
[5] = Oral bioavailability in Wistar Han rat; assay type: ADME, organism-based; details: in vivo
[6] = Plasma clearance in Beagle dog at 0.25 mg/kg, iv or 0.5 mg/kg, po; assay type: ADME, organism-based, Canis lupus familiaris
[7] = target: Sodium channel protein type 5 subunit alpha (Homo sapiens, UniProt Q14524); assay: Inhibition of Nav1.5 (unknown origin)
Cytochrome P450 2C19 = Cytochrome P450 2C19 (Homo sapiens, UniProt P33261); assay: Inhibition of CYP2C19 (unknown origin); assay type: ADME
[8] = Intrinsic clearance in dog hepatocytes; assay type: ADME, cell-based, Canis lupus familiaris, Hepatocyte; details: read-out: CLH
[9] = Trough plasma concentration C57BL/6 mouse at 100 mg/kg; assay type: ADME, organism-based; details: in vivo, read-out: Cmin
Outline: (§1)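 C57BL/6-Foxp3-GFP reporter mice were dosed at 30 and 100 mg/kg/day for up to 7 days, with exposure determined at 100 mg/kg. The unbound Cmax and trough values were derived from total plasma levels. Treg readout was bioluminescence imaging 10 min after 3 mg luciferin ip, reported as radiance in photons/s/cm²/steradian.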

[10] = Unbound Cmax in C57BL/6 mouse at 100 mg/kg; assay type: ADME, organism-based; details: in vivo; outline: as §1
[11] = Unbound trough plasma concentration C57BL/6 mouse at 100 mg/kg; assay type: ADME, organism-based; details: in vivo; outline: as §1
[12] = Dissociation constant, pKa of compound; assay type: physicochemical

Cytochrome P450 2C19, sequence (P33261 whole entry): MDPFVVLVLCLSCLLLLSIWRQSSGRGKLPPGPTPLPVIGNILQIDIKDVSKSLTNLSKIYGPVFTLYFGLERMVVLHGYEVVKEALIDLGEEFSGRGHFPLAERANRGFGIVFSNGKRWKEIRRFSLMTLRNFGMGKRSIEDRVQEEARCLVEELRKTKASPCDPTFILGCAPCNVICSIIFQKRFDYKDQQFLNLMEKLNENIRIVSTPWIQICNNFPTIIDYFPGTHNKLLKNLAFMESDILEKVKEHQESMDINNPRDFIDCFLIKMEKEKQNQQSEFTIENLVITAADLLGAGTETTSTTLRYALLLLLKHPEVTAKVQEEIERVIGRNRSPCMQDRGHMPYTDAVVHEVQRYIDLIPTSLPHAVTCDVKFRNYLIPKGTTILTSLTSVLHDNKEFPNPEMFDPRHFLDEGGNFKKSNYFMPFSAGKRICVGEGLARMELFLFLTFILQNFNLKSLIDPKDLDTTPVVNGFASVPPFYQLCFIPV
PI3-kinase p110-delta/p85-alpha, sequence (P27986 whole entry): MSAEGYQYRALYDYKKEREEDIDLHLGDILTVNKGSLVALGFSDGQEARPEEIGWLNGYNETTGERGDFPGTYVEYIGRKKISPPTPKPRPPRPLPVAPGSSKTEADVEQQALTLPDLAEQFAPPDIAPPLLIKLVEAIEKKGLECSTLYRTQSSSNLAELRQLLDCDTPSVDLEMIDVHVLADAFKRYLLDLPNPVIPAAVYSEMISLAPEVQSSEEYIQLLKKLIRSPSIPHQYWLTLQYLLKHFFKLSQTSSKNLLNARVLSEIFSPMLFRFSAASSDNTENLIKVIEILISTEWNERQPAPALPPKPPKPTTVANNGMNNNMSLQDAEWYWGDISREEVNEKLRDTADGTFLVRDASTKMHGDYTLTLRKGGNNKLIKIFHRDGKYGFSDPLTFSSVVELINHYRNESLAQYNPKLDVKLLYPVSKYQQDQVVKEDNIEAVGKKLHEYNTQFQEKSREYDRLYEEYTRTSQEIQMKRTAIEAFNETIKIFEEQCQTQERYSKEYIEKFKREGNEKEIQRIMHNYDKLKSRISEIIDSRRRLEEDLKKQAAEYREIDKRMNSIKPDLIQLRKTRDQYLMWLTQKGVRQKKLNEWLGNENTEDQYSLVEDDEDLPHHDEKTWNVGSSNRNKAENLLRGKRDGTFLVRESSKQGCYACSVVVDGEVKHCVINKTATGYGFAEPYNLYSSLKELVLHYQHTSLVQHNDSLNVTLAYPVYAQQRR
PI3-kinase p110-delta/p85-alpha, sequence (O00329 whole entry): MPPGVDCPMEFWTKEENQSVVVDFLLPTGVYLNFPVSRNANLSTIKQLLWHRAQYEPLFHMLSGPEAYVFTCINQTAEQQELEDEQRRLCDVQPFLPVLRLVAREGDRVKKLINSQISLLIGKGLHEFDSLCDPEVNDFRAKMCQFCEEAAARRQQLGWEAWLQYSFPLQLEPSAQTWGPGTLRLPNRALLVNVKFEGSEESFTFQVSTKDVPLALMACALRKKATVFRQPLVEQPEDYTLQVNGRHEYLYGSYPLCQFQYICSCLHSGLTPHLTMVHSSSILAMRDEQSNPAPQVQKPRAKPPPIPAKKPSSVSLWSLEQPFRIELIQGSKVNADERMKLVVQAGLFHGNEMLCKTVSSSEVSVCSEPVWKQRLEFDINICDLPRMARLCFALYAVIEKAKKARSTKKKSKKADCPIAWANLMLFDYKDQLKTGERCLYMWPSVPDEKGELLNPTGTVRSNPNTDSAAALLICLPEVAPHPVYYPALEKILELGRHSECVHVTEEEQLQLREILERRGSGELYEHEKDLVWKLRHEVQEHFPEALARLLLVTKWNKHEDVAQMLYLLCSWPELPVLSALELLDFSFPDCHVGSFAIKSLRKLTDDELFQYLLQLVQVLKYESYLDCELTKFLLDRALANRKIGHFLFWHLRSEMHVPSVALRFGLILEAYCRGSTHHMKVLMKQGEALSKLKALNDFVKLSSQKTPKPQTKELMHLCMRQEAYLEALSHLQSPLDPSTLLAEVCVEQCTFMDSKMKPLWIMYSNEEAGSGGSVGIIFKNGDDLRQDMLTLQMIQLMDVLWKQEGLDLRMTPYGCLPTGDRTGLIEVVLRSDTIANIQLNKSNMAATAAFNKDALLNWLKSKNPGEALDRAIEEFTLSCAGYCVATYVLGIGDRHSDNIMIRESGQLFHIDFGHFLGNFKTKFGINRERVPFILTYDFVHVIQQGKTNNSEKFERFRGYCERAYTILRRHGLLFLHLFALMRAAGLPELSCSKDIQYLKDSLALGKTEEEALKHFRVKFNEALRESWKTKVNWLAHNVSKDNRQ
Sodium channel protein type 5 subunit alpha, sequence (Q14524 whole entry): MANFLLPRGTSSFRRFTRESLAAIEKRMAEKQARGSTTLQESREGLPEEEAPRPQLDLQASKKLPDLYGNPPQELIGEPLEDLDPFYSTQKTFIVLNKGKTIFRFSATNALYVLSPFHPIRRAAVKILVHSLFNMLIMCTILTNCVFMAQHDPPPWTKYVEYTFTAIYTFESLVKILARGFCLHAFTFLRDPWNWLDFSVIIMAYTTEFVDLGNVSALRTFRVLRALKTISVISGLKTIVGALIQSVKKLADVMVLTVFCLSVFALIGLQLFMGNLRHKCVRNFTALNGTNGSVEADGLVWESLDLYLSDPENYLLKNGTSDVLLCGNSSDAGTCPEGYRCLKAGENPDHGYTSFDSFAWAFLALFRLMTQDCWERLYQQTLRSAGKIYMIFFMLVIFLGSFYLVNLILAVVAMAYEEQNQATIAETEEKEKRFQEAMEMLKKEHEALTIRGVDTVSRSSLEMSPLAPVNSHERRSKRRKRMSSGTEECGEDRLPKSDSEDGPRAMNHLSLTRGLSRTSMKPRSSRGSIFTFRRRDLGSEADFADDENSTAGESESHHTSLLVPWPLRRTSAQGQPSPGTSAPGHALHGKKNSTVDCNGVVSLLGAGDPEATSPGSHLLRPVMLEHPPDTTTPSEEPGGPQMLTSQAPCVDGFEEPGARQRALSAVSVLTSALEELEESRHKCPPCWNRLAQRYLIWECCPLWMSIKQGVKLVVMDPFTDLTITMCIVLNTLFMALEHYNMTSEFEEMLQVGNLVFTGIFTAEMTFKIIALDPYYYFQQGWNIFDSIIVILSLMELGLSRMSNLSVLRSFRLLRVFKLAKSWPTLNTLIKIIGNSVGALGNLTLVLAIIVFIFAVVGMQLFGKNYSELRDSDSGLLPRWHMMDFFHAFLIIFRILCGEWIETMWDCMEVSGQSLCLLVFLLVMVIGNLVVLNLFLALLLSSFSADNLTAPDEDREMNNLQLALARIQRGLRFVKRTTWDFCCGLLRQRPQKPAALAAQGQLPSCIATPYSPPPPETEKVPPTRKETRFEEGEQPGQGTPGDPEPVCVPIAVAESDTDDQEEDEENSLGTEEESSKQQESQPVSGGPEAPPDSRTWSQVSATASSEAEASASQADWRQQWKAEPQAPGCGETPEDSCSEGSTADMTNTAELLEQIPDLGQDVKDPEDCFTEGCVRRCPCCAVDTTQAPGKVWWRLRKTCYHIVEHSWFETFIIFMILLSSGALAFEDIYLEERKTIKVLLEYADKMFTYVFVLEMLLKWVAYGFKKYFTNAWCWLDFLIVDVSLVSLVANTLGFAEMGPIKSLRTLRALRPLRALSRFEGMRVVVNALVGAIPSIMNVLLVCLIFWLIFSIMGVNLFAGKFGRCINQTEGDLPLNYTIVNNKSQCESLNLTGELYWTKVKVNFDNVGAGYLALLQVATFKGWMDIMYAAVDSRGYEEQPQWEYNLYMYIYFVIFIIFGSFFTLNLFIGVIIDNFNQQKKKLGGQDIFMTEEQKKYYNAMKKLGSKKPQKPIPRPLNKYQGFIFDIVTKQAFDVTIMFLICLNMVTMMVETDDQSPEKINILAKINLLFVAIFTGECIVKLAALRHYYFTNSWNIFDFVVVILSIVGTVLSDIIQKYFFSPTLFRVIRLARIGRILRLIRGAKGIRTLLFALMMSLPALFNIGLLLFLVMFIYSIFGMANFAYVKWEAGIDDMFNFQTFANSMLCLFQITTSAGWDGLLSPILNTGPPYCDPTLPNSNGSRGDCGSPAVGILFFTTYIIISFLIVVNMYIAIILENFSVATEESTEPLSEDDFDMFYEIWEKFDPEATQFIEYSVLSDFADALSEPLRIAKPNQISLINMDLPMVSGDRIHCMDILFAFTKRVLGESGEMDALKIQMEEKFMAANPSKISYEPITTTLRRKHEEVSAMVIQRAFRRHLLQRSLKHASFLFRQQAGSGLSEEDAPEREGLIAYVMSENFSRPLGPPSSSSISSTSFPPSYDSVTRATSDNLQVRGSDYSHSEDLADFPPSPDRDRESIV

IC50 [1]: 0.0016 µM | logD [2]: 0.8 | CL [3]: 64 mL/min/kg | Vdu [4]: 6.3 L/kg | bioavailability [5]: 55% | clearance [6]: 4.3 mL/min/kg | IC50 (Cytochrome P450 2C19): > 50 µM | CLint scaled [8]: < 2 mL/min/kg | concentration [9]: 110 nM | fCmax [10]: 16 µM | fCmin [11]: 52 nM | pKa [12]: 3.06
Structure (SMILES): CCn1c(-c2cnc(C)nc2)nc2c(N[C@H]3CCN(C(=O)C4CC4)C3)ncnc21
IC50 [7]: > 50 µM

From ChEMBL document CHEMBL4834420, “Projected Dose Optimization of Amino- and Hydroxypyrrolidine Purine PI3Kδ Immunomodulators” (J Med Chem, 2021)
